“Also recorded” adds a separate entry of the source. Like-named read-outs stand apart in the source and are kept apart here. Marks after values point to notes of the source that are not given here.
Experiments:
[1] = test system: TGFα release from NCI-H1299 cells; experiment: TGFα release, TGFα immunoassay; format: cell-based, human; settings: inhibitor pretreatment, NMB 100 nM
[2] = test system: reactive oxygen species in NCI-H1299 cells; experiment: Reactive oxygen species; format: cell-based, human; settings: for effect on BA1-induced reactive oxygen species / effect on basal reactive oxygen species: PP2 10 µM, GM6001 10 µM; for effect on BA1-induced reactive oxygen species / effect on H2O2-induced reactive oxygen species: NAC (5 mM), data not shown; for % Fluorescence Intensity, inhibitor alone (basal): PP2 10 µM or GM6001 (10 µM); for effect on basal reactive oxygen species: inhibitor alone
[3] = test system: EGF receptor in NCI-H1299 cells transfected with NMB receptor; format: cell-based, human; settings: for effect of PP2 / GM6001 on NMB-induced EGF receptor transactivation: 10 µM inhibitor, densitometry of 3 experiments (Fig. 3B, C)
Procedure, shortened: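 NCI-H1299 cells expressing transfected NMB receptor, grown to a monolayer, held in SIT medium 3 h. Inhibitors were added 30 min before stimulation with 0.1 µM NMB or BA1 for 2 min. Cells were lysed. 400 µg protein was immunoprecipitated overnight at 4°C with anti-phosphotyrosine, run on 4–20% SDS-PAGE and blotted with anti-EGF receptor. Alternatively, 20 µg extract was probed with anti-PY1068-EGF receptor. Detection was by ECL with densitometry.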

NSCLC patients = settings: particularly a subgroup with EGF receptor mutations; no reference given; cited from earlier work
NCI-H1299 cells [4] = experiment: MTT proliferation assay, NCI-H1299; format: cell-based, human
[5] = test system: ERK (p42/p44 MAP kinase) in NCI-H1299 cells transfected with NMB receptor; experiment: ERK tyrosine phosphorylation, Western blot; format: cell-based, human; settings: abstract statement
Procedure, shortened: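 Monolayers of NCI-H1299 cells with transfected NMB receptor were held in SIT medium 3 h. Inhibitors or anti-growth-factor antibodies (5 µg/ml) were given for 30 min, then 0.1 µM NMB or BA1 for 2 min. Lysate (20 µg) was run on 4–20% gels and blotted with anti-phospho-ERK, with anti-ERK or anti-tubulin as loading controls. Detection was by ECL with densitometry.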

NCI-H1299 cells [6] = experiment: Clonogenic assay, NCI-H1299; format: cell-based, human
lung cancer cells = settings: in vitro; ref Witta et al., 2006; Ono et al., 2004; Janmaat et al., 2003; cited from earlier work
[7] = test system: EGF receptor in NCI-H1299 cells; experiment: EGF receptor tyrosine phosphorylation, Western blot, NCI-H1299 cells; format: cell-based, human
NMB receptor = settings: ref Jensen et al., 2008; Ashwood et al., 1998; cited from earlier work
GRP receptor = settings: ref Jensen et al., 2008; Ashwood et al., 1998; cited from earlier work
[8] = Tiron 5 mM, None = 100 ± 7, mean ± S.D. of 6 determinations

COc1cc2ncnc(Nc3ccc(Oc4ccccc4)cc3)c2cc1OC [PP2, 4-(4’-Phenoxyanilino)-6,7-dimethoxyquinzoline,6,7-Dimethoxy-N(4-phenoxyphenyl)-4-quinazolinamine]
effect on NMB-induced TGFα secretion [1]: reversed | effect on BA1-induced reactive oxygen species [2]: inhibited the increase in reactive oxygen species | % Fluorescence Intensity, inhibitor alone (basal) [2, 8]: 93 ± 5% | effect on basal reactive oxygen species ([2]; Tiron 5 mM): had little effect | effect of PP2 / GM6001 on NMB-induced EGF receptor transactivation [3]: markedly inhibited; also recorded: reduced significantly

COc1cc2ncnc(Nc3ccc(F)c(Cl)c3)c2cc1OCCCN1CCOCC1 [gefitinib]
NSCLC patients responding (NSCLC patients): 10% | effect on proliferation at 1 and 3 µg/ml (NCI-H1299 cells [4]; gefitinib 1 and 3 µg/ml): having no effect | effect on EGF receptor transactivation or ERK tyrosine phosphorylation caused by NMB-like peptides [5]: inhibited | effect on colony number and size (NCI-H1299 cells [6]; 1 µg/ml gefitinib, 2 weeks (Fig. 5B3)): slightly reduced colony number and size | variation of sensitivity of lung cancer cells to gefitinib (lung cancer cells): up to 2700 fold

COc1cc2ncnc(Nc3cccc(Cl)c3)c2cc1OC [AG1478, N-(3-Chlorophenyl)-6,7-dimethoxy-4-quinazolinamine]
effect on EGF receptor transactivation or ERK tyrosine phosphorylation caused by NMB-like peptides [5]: inhibited | effect on NMB-induced EGF receptor tyrosine phosphorylation ([7]; AG1478 10 µg/ml, data not shown): inhibited

COc1ccc(C2(CNC(=O)[C@](C)(Cc3c[nH]c4ccccc34)NC(=O)Nc3ccc([N+](=O)[O-])cc3)CCCCC2)nc1 [PD176252]
affinity for NMB receptor (NMB receptor): high affinity | affinity for GRP receptor (GRP receptor): high affinity

CC(=O)N[C@@H](CS)C(=O)O [NAC, N-acetylcysteine]
effect on BA1-induced reactive oxygen species [2]: reduced | effect on H2O2-induced reactive oxygen species ([2]; Tiron 5 mM): reduced | effect of NAC on NMB-induced EGF receptor tyrosine phosphorylation ([3]; 5 mM NAC pretreatment, NMB 0.1 µM, 4 experiments (Fig. 4A, B)): inhibited

C[C@@](Cc1c[nH]c2ccccc12)(NC(=O)Nc1ccc([N+](=O)[O-])cc1)C(=O)NCC1(c2ccccn2)CCCCC1 [PD168368]
effect of 3 µM PD168368 on the gefitinib dose response curve (NCI-H1299 cells [4]; 3 µM PD168368, relative to no additions): shifted to the left | effect of PD168368 alone on proliferation (NCI-H1299 cells [4]; PD168368 alone, mean of 8 determinations (Fig. 5A)): inhibited the proliferation of NCI-H1299 cells in a dose-dependent manner | effect of PD168368 on the gefitinib dose-response curve (NCI-H1299 cells [4]; increasing concentrations of PD168368 with gefitinib (Fig. 5A)): progressive shift to the left of the gefitinib dose-response curve | effect on EGF receptor transactivation or ERK tyrosine phosphorylation caused by NMB-like peptides [5]: inhibited | effect on colony formation (NCI-H1299 cells [6]; 0.3 µM PD168368, 2 weeks (Fig. 5B2)): had little effect on colony formation | effect on BA1-induced EGF receptor tyrosine phosphorylation ([3]; 1 µM antagonist, 30 min pretreatment, 100 nM BA1, 4 experiments (Fig. 1D)): significantly reversed | effect on NMB-induced EGF receptor transactivation ([3]; data not shown): antagonized the ability of NMB to cause EGF receptor transactivation

OO [H2O2]
generation of reactive oxygen species ([2]; BA1 0.1 µM, NMB 0.1 µM or H2O2 10 µM): significantly increased | % Fluorescence Intensity, stimulus alone ([2]; NMB 0.1 µM, H2O2 10 µM or BA1 0.1 µM, 2 hour, None = 100 ± 7, mean ± S.D. of 6 determinations, P < 0.01): 589 ± 60 ^b %

O=S(=O)(O)c1cc(O)c(O)c(S(=O)(=O)O)c1 [Tiron]
effect on NMB-induced reactive oxygen species ([2]; Tiron 5 mM): greatly reduced | % Fluorescence Intensity, inhibitor + H2O2 ([2]; Tiron 5 mM 30 min prior to H2O2 10 µM, 2 hour, mean ± S.D. of 6 determinations, P < 0.01): 200 ± 14 ^b % | % Fluorescence Intensity, inhibitor + NMB ([2]; Tiron 5 mM 30 min prior to NMB 0.1 µM, 2 hour, mean ± S.D. of 6 determinations): 92 ± 9% | % Fluorescence Intensity, inhibitor alone (basal) [2, 8]: 82 ± 11% | effect on H2O2-induced reactive oxygen species ([2]; Tiron 5 mM): greatly reduced | effect on basal reactive oxygen species ([2]; Tiron 5 mM): had little effect | effect of Tiron on NMB-induced EGF receptor transactivation ([3]; 10 mM Tiron (Fig. 4D)): significantly inhibited | effect of Tiron on NMB-induced EGF receptor transactivation ([3]; 0.1 or 1 mM Tiron (Fig. 4C, D)): had little effect | effect of Tiron on NMB-induced EGF receptor transactivation, dose dependence ([3]; 0.1 to 10 mM Tiron (Fig. 4C)): inhibited in a dose-dependent manner

CNC(=O)[C@H](Cc1c[nH]c2ccccc12)NC(=O)[C@@H](CC(=O)NO)CC(C)C [GM6001, (R)-N4-Hydroxy-N1-[(S)-2-(1H–indol-3-yl)-1-methylcarbamoyl-ethyl]-2-isobutyl-succinamide]
effect on NMB-induced TGFα secretion [1]: reversed | effect on BA1-induced reactive oxygen species [2]: inhibited the increase in reactive oxygen species | % Fluorescence Intensity, inhibitor alone (basal) [2, 8]: 94 ± 4% | effect on basal reactive oxygen species ([2]; Tiron 5 mM): had little effect | effect of PP2 / GM6001 on NMB-induced EGF receptor transactivation [3]: markedly inhibited | effect of PP2 / GM6001 on NMB-induced EGF receptor transactivation ([3]; listed as GM60001): reduced significantly

bombesin
tyrosine phosphorylation of the 170 kDa EGF receptor ([7]; native NCI-H1299 cells, 0.1 µM (Fig. 1A)): caused tyrosine phosphorylation of the 170 kDa EGF receptor | increase in EGF receptor tyrosine phosphorylation ([7]; native NCI-H1299 cells, 0.1 µM, 2 min, densitometry analysis of 4 experiments (Fig. 1B)): 1.4 fold

Reference: PMC3921891 (European journal of pharmacology, 2010)
